# Measured values: ChEMBL document CHEMBL5316316, “Designing Synthetic, Sulfated Glycosaminoglycan Mimetics That Are Orally Bioavailable and Exhibiting In Vivo Anticancer Activity” (J Med Chem, 2023)
# The source made the active and inactive calls. The calls are words filed in the database; no cut-off is given here.
# Legend:
# [1] = system: HT-29; test: Antitumor activity against human HT-29 cells xenografted in NCR nude mouse assessed as reduction in DCAMKL1 expression level at 50 mg/kg, ip in presence of 5-fluorouracil and oxaliplatin of by Western blot analysis; assay type: functional, organism-based
# Method in brief: (§1)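 Bulk HT-29 cells (1 × 10^6) were grown as subcutaneous xenografts in NCr nude mice and given FUOX (25 mg/kg FU + 2 mg/kg OX IP weekly for 3 weeks). Mice were then randomized (n = 4/arm) to 50 mg/kg IP three times/week (8 doses), alone or with FUOX. Tumor lysates (n = 2/group) were Western blotted for DCAMLK1 and BMI-1.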
# [2] = system: Plasma; test: Anticoagulant activity in pooled human plasma assessed as prolongation of activated partial thromboplastin time incubated for 4 mins by coagulometer analysis; assay type: functional, cell-free
# Method in brief: (§2)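 Pooled normal citrated human plasma (90 μL) mixed with 10 μL compound and 100 μL prewarmed ellagic acid APTT reagent, incubated 4 min at 37 °C, then recalcified with 100 μL prewarmed 25 mM CaCl2. Clot time read on a fibrometer (one-stage recalcification). Water blank gave the baseline. Concentration doubling APTT came from a quadratic trend-line fit.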
# [3] = system: HT-29; test: Antitumor activity against human HT-29 cells xenografted in NCR nude mouse assessed as reduction in BMI-1 expression level at 50 mg/kg, ip in presence of 5-fluorouracil and oxaliplatin of by Western blot analysis; assay type: functional, organism-based; method in brief: as §1
# [4] = system: HT-29; test: Antitumor activity against human HT-29 cells xenografted in NCR nude mouse assessed as reduction in tumor growth at 100 mg/kg, po administered 5 times a week for 3 weeks relative to control; assay type: functional; parameters: scale not given: the % may be the effect or the level left
# Method in brief: (§3)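 Dual Hi (CD133+/CXCR4+) HT-29 cells, FACS-sorted, injected subcutaneously at 1 × 10^5 into NCr nude mice. Mice were then randomized to vehicle or 100 mg/kg oral gavage 5 times/week for 3 weeks. Tumor volume was measured by caliper three times weekly.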
# [5] = Ex-vivo growth inhibition of mouse intestinal organoids at 100 mg/kg, po measured for 5 to 7 days by phase contrast microscopic analysis; conditions: in vivo
# [6] = system: HT-29; test: Antitumor activity against human HT-29 cells xenografted in NCR nude mouse assessed as decrease in proportion of CSC at 100 mg/kg, po administered 5 times a week for 3 weeks by flow cytometry analysis
# [7] = Ex-vivo growth inhibition of mouse intestinal organoids measured for 5 to 7 days by phase contrast microscopic analysis; assay type: toxicity, Intestine; conditions: time 5-7 day
# Method in brief: (§4)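 Intestinal pieces (2–4 cm) were taken from treated xenograft mice and chelated and dissociated into crypts. About 200–500 crypts were embedded in Matrigel under mouse IntestiCult medium at 37 °C, 5% CO2. Organoids were counted by phase contrast after 5–7 days.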
# [8] = Cytotoxicity against human HT-29 cells assessed as inhibition of spheroid growth; conditions: HT-29 cell spheroids
# [9] = system: HT-29; test: Cytotoxicity against human HT-29 cells assessed as reduction in cell viability at 100 uM incubated for 60 to 72 hrs by MTT assay; assay type: toxicity, cell-based; conditions: ht-29, 100 µM, time 60-72 hrs
# Method in brief: (§5)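 HT-29 monolayer cells were seeded at about 2.5 × 10^3 per well in DMEM:F12 with 10% FBS and incubated overnight at 37 °C, 5% CO2. Compound was added for 60–72 h. MTT (5 mg/mL in PBS) was added for 2–3 h, crystals were dissolved in DMSO and absorbance read at 590 nm. Results are percent of vehicle control, at least three replicates.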
# [10] = Toxicity in NCR nude mouse xenografted with human HT-29 cells assessed as change in body weight at 100 mg/kg, po; assay type: organism-based; conditions: in vivo
# [11] = system: HT-29; test: Antitumor activity against CD133/CXCR4-induced human HT-29 cells xenografted in NCR nude mouse assessed as reduction in tumor growth at 100 mg/kg, po administered 5 times a week for 3 weeks; assay type: functional, organism-based; method in brief: as §3
# [12] = system: Plasma; test: Anticoagulant activity in human plasma assessed as prolongation of activated partial thromboplastin time by measuring concentration required to double APTT incubated for 4 mins by coagulometer analysis; assay type: functional, cell-free; method in brief: as §2
# [13] = Toxicity in NCR nude mouse xenografted with human HT-29 cells assessed as change in body weight at 50 mg/kg, ip in presence 5-fluorouracil and oxaliplatin; assay type: organism-based; conditions: in vivo
# [14] = system: HT-29; test: Antitumor activity against human CD133/CXCR4-induced HT-29 cells xenografted in NCR nude mouse assessed as spheroid formation at 100 mg/kg, po administered 5 times a week for 3 weeks by phase contrast microscopic analysis; assay type: functional, organism-based
# Method in brief: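 Xenografts (Dual Hi HT-29, FUOX-pretreated, 100 mg/kg oral 5×/week for 3 weeks) were digested with collagenase IV and filtered at 70 μm. Cells were plated serially as 1°–3° spheroids on low-adhesion plates in stem cell medium with EGF and FGF. Spheroids of 50–150 μm were counted by phase contrast. At least three replicates.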
# [15] = Toxicity in NCR nude mouse xenografted with human HT-29 cells assessed as bleeding at 100 mg/kg, po; assay type: organism-based; conditions: in vivo
# [16] = system: HT-29; test: Antitumor activity against human HT-29 cells xenografted in NCR nude mouse assessed as spheroid formation at 50 mg/kg, ip; assay type: functional, organism-based
# Method in brief: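 Bulk HT-29 xenografts in NCr nude mice were FUOX-pretreated, then given 50 mg/kg IP three times/week (8 doses), alone or with FUOX. Collagenase-digested tumor cells were serially cultured as 1°–4° spheroids in stem cell medium with EGF/FGF. Spheroids of 50–150 μm were counted by phase contrast, in at least three replicates.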
# [17] = Ex-vivo growth inhibition of mouse intestinal organoids measured for 5 to 7 days in presence of 5-fluorouracil and oxaliplatin by phase contrast microscopic analysis; assay type: toxicity, Intestine; conditions: time 5-7 day; method in brief: as §4
# [18] = system: HT-29; test: Cytotoxicity against human HT-29 cells assessed as reduction in cell viability incubated for 60 to 72 hrs by MTT assay; assay type: toxicity, cell-based; conditions: time 60-72 hrs; method in brief: as §5
# [19] = system: HT-29; test: Antitumor activity against human HT-29 cells xenografted in NCR nude mouse assessed as reduction in tumor volume at 25 mg/kg, ip administered for 3 weeks in presence of oxaliplatin by vernier caliper method; assay type: functional, organism-based
# Method in brief: (§6)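 HT-29 cells (1×10^6 bulk, or 1×10^5 FACS-sorted CD133+/CXCR4+) injected subcutaneously into NCr nude mice. Once tumors were palpable (>50 mm3), 5-fluorouracil 25 mg/kg plus oxaliplatin 2 mg/kg given IP weekly for 3 weeks, then mice randomized for further treatment. Tumor volume by Vernier caliper three times weekly. Ex vivo xenograft cells were digested with collagenase IV and assessed for 1°–4° spheroids (50–150 μm) and for Dual Hi/LGR5+ cells by flow cytometry.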
# [20] = system: HT-29; test: Antitumor activity against human HT-29 cells xenografted in NCR nude mouse assessed as increase in number of spheroids at 25 mg/kg, ip administered for 3 weeks in presence of oxaliplatin; assay type: functional, organism-based; method in brief: as §6
# [21] = system: HT-29; test: Antitumor activity against human HT-29 cells xenografted in NCR nude mouse assessed as increase in proportion of CSC at 25 mg/kg, ip administered for 3 weeks in presence of oxaliplatin by flow cytometry analysis (reference value: 11.37 %); assay type: functional; method in brief: as §6
# [22] = system: HT-29; test: Antitumor activity against human HT-29 cells xenografted in NCR nude mouse assessed as spheroid formation at 25 mg/kg, ip administered for 3 weeks in presence of oxaliplatin; assay type: functional, organism-based; method in brief: as §6
structure (smiles),measurement,setting,value
CC(C)CCC[C@@H](C)[C@H]1CC[C@H]2[C@@H]3CC=C4C[C@@H](OCCOc5cc(-c6oc7cc(OS(=O)(=O)[O-])cc(OCCCOc8cc(OS(=O)(=O)[O-])cc9oc(-c%10ccc(OS(=O)(=O)[O-])c(OS(=O)(=O)[O-])c%10)c(OS(=O)(=O)[O-])c(=O)c89)c7c(=O)c6OS(=O)(=O)[O-])ccc5OS(=O)(=O)[O-])CC[C@]4(C)[C@H]3CC[C@]12C.[Na+].[Na+].[Na+].[Na+].[Na+].[Na+].[Na+],Activity,[1],Active
same,Activity,[2],Dose-Dependent Effect
same,Activity,[3],Active
same,Activity,[4],~70%
same,Activity,[5],Non-Toxic
same,Activity,[6],Active
same,Activity,[7],Non-Toxic
same,IC50,[8],5.5 µM
same,Activity,[9],Toxic
same,Activity,[10],Non-Toxic
same,Activity,[11],Active
same,Activity,[12],Active
same,Activity,[13],Non-Toxic
same,Activity,[14],Active
same,Activity,[15],Non-Toxic
same,Activity,[16],Active
same,Activity,[17],Non-Toxic
O=c1cc(-c2ccc(OS(=O)(=O)[O-])cc2)oc2cc(OS(=O)(=O)[O-])cc(OCC3CCC(COc4cc(OS(=O)(=O)[O-])cc5oc(-c6ccc(OS(=O)(=O)[O-])cc6)cc(=O)c45)CC3)c12.[Na+].[Na+].[Na+].[Na+] (stereo not given),Activity,[18],Non-Toxic
same,IC50,[8],46 µM
O=c1[nH]cc(F)c(=O)[nH]1 [FLUOROURACIL],Activity,[19],Active
same,Activity,[20],Active
same,Activity,[21],26.4%
same,Activity,[22],Active
O=c1c(OS(=O)(=O)[O-])c(-c2ccc(OS(=O)(=O)[O-])c(OS(=O)(=O)[O-])c2)oc2cc(OS(=O)(=O)[O-])cc(OCC3CCC(COc4cc(OS(=O)(=O)[O-])cc5oc(-c6ccc(OS(=O)(=O)[O-])c(OS(=O)(=O)[O-])c6)c(OS(=O)(=O)[O-])c(=O)c45)CC3)c12.[Na+].[Na+].[Na+].[Na+].[Na+].[Na+].[Na+].[Na+] (stereo not given),Activity,[18],Non-Toxic
same,IC50,[8],4 µM
